Experimental findings from ChEMBL document CHEMBL1131029, “Synthesis and in vitro efficacy of transferrin conjugates of the anticancer drug chlorambucil” (J Med Chem, 1998) are described below.

Structures are written as SMILES.

For data set [1], the species on record is Homo sapiens. In words: Alkylating activity of compound remaining after 48 hours of incubation with 10% human blood serum. It counts as functional.
The test system of a further data set is MOLT-4. As to the kind of experiment: In vitro inhibitory activity against acute lymphoblastic leukemia (MOLT4) cell line. It counts as functional, cell-based. The following applies: Homo sapiens. An outline of the steps:
(§1)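 MCF7 (trypsinized monolayer) or MOLT4 (suspension) cells in RPMI 1640 with 10% FCS, plated at 1.0 × 10^5 cells/mL and allowed 24 h recovery. Then 6 days continuous drug exposure, 0.15–40 µM, triplicate wells. Propidium iodide fluorescence read (ex 530/em 620) before and after freeze-kill; viable cells = FU2 − FU1; %T/C; IC50 as mean ± SD, n = 3.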

Data set [2] is described as follows: Time required to reduce the alkylating activity of 10% human blood serum from its initial value by 50%. It counts as ADME, Plasma.
The species named for data set [3] is Homo sapiens. In words: Alkylating activity of compound remaining after 24 hours of incubation with 10% human blood serum. The format is functional.
Data set [4] is filed under the species Homo sapiens. As to the kind of experiment: Alkylating activity of compound remaining after 96 hours of incubation with 10% human blood serum. The format is functional.
In a further data set the test system is MCF7. In words: In vitro inhibitory activity against mammary carcinoma (MCF-7) cell line. It counts as functional, cell-based. The note with it: Homo sapiens. An outline of the steps: as §1

`O=C(CCCc1ccc(N(CCCl)CCCl)cc1)OCCN1C(=O)C=CC1=O`: the Activity in the data set listed under Homo sapiens [1] came to 13.8%; in the data set listed under Homo sapiens [3], 20.9%; in the data set filed under Homo sapiens [4] it was 11%. For the same compound, the half-inhibitory concentration (IC50) in the data set on MOLT-4 was 7.8 µM. For the same compound, the half-life in data set [2] was 3.1 h.
For `O=C(CCCc1ccc(N(CCCl)CCCl)cc1)N/N=C/CN1C(=O)C=CC1=O`, the results for the Activity in the data set listed under Homo sapiens [1], in the data set filed under Homo sapiens [3] and in the data set filed under Homo sapiens [4] were 19.5%, 25% and 15.2%, respectively. For the same compound, the IC50 in the data set with MOLT-4 turned out to be 0.35 µM; in the data set with MCF7, 6.8 µM. In data set [2], this compound gave a half-life of 4 h.
Consider `O=C(CCCc1ccc(N(CCCl)CCCl)cc1)Oc1cccc(N2C(=O)C=CC2=O)c1`, for which the Activity in the data set listed under Homo sapiens [1] stood at 15.2%; in the data set filed under Homo sapiens [3], 22.3%; in the data set filed under Homo sapiens [4] it was 12.1%. Moreover, the IC50 in the data set on MOLT-4 was 15.3 µM. Moreover, the half-life in data set [2] was 4.3 h.
The matching figures for `C/C(=N\NC(=O)CCCc1ccc(N(CCCl)CCCl)cc1)c1cccc(N2C(=O)C=CC2=O)c1`: 13.7%, 22.9%, 10.9%, 3.3 µM and 4.5 h.
For `O=C(CCCc1ccc(N(CCCl)CCCl)cc1)N/N=C/c1cccc(N2C(=O)C=CC2=O)c1`, the Activity stood at 14.5% in the data set filed under Homo sapiens [1], 24.1% in the data set listed under Homo sapiens [3] and 13.4% in the data set filed under Homo sapiens [4]. The results for the concentration for half-maximal inhibition (IC50) in the data set with MOLT-4 and in the data set with MCF7 were 7.5 µM and 35.5 µM, respectively. The compound further had a half-life in data set [2] of 5.9 h.
On to `O=C(O)CCCc1ccc(N(CCCl)CCCl)cc1` [CHLORAMBUCIL], for which the Activity is 6.6% in the data set filed under Homo sapiens [1] and 12.2% in the data set listed under Homo sapiens [3]. In addition, the results for the IC50 with MOLT-4 and with MCF7 were 6.3 µM and 24.6 µM, respectively. The same compound had a half-life in data set [2] of 4.5 h.
